Measurements reported in ChEMBL document CHEMBL1932966, “Pyrrolo- and pyrazolo-[3,4-e][1,2,4]triazolo[1,5-c]pyrimidines as adenosine receptor antagonists” (Bioorg Med Chem, 2012).

Tests used:
Adenosine receptor A1 = target: T1, Adenosine receptor A1 (Homo sapiens, UniProt P30542); experiment: Displacement of [3H]-DPCPX from human adenosine A1 receptor expressed in CHO cells after 120 mins by liquid scintillation counting; type: cell-based
T1 sequence (P30542 whole entry): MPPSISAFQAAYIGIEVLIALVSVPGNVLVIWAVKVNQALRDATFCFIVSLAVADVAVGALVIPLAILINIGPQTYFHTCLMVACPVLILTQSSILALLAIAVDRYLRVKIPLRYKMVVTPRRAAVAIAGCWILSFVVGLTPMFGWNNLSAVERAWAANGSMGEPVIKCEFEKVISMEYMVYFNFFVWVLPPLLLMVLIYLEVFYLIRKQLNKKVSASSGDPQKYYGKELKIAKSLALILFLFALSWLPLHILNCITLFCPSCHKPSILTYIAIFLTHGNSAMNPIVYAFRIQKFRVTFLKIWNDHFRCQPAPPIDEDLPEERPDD

Adenosine receptor A2a [1] = target: T2, Adenosine receptor A2a (Homo sapiens, UniProt P29274); experiment: Displacement of [3H]-ZM 241385 from human adenosine A2A receptor expressed in CHO cells after 60 mins by liquid scintillation counting; type: cell-based
Adenosine receptor A3 [2] = target: T3, Adenosine receptor A3 (Homo sapiens, UniProt P0DMS8); experiment: Displacement of [3H]-MRE-3008-F20 from human adenosine A3 receptor expressed in CHO cells after 120 mins by liquid scintillation counting; type: cell-based
T3 sequence (P0DMS8 whole entry): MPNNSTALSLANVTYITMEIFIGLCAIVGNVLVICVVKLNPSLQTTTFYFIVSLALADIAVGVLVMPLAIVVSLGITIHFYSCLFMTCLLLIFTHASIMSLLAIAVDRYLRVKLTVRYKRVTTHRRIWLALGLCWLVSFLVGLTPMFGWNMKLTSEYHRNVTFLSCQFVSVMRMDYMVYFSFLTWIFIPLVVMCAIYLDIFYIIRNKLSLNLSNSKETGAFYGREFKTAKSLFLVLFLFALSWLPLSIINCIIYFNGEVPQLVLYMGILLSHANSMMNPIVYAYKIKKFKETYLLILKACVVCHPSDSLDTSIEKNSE

Adenosine receptor A2b [3] = target: T4, Adenosine receptor A2b (Homo sapiens, UniProt P29275); type: functional, cell-based, CHO
T4 sequence (P29275 whole entry): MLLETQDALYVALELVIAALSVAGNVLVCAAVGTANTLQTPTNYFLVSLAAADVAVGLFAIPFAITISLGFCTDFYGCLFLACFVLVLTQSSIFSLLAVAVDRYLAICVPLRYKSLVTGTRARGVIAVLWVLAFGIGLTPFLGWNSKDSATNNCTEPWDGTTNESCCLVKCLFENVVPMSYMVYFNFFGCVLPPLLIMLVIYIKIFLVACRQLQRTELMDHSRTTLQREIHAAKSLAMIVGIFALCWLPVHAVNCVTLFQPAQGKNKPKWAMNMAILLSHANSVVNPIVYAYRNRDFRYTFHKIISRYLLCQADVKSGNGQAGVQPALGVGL

Adenosine receptor A2b [4] = target: T4, Adenosine receptor A2b; experiment: biochemical
Adenosine receptor A3 [5] = target: T3, Adenosine receptor A3; experiment: Antagonist activity at human adenosine A3 receptor expressed in forskolin-stimulated CHO cells assessed as inhibition of Cl-IB-MECA-induced cAMP production by competition protein binding assay; type: functional, cell-based
Summary of the method: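 CHO cells stably expressing human A3 receptor were harvested with dilute trypsin and preincubated for 10 min at 37 °C in pH 7.4 buffer with 2 IU/mL adenosine deaminase and the phosphodiesterase inhibitor Ro 20-1724. Antagonism of 100 nM Cl-IB-MECA was run with forskolin present. The reaction was stopped with cold 6% TCA and extracted with ether. cAMP was read against [3H]cAMP and bovine adrenal binding protein. IC50 came from sigmoid fitting.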

[6] = target: T5, Adenosine receptor A1 (Homo sapiens) (UniProt P30542); experiment: Displacement of [3H]-DPCPX from human adenosine A1 receptor expressed in CHO cells at 1 uM after 120 mins by liquid scintillation counting; type: cell-based
T5 sequence (whole entry): T1 sequence (P30542 whole entry)
Summary of the method: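 Percent inhibition at a single concentration of 1 nM [3H]DPCPX binding to hA1-CHO membranes in 50 mM Tris HCl, pH 7.4. Membranes were pretreated with 2 IU/mL adenosine deaminase for 30 min at 37 °C. Incubation was 120 min at 25 °C, and bound label was separated by GF/B glass-fibre filtration.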

Adenosine receptor A2a [7] = target: T2, Adenosine receptor A2a; experiment: Displacement of [3H]-ZM 241385 from human adenosine A2A receptor expressed in CHO cells at 1 uM after 60 mins by liquid scintillation counting; type: cell-based
[8] = target: T6, Adenosine receptor A3 (Homo sapiens) (UniProt P0DMS8); experiment: Displacement of [3H]-MRE-3008-F20 from human adenosine A3 receptor expressed in CHO cells at 1 uM after 120 mins by liquid scintillation counting; type: cell-based
T6 sequence (whole entry): T3 sequence (P0DMS8 whole entry)
Summary of the method: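 Membranes from hA3-CHO cells in 50 mM Tris HCl, 10 mM MgCl2, 1 mM EDTA, pH 7.4, pretreated with adenosine deaminase (2 IU/mL, 30 min, 37 °C). Incubation 120 min at 4 °C. Non-specific binding with unlabelled MRE3008F20. GF/B filtration.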

[9] = target: Adenosine receptor A2B (Homo sapiens) (UniProt P29275); conditions: CHO, at 1 µM

T2 sequence (P29274 whole entry): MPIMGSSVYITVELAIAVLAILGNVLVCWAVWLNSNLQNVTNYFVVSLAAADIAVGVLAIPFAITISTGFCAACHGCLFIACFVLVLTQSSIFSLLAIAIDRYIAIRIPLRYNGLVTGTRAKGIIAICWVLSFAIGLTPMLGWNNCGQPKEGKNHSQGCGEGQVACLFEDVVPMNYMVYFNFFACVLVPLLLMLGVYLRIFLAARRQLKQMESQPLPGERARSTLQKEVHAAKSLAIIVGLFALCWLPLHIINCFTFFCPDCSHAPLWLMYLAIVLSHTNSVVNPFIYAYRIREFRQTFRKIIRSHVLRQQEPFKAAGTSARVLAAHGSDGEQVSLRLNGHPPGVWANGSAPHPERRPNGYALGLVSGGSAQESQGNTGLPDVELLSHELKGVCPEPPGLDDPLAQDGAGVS

SMILES	Ki (Adenosine receptor A1) [nM]	Ki (Adenosine receptor A2a [1]) [nM]	Ki (Adenosine receptor A3 [2]) [nM]	IC50 (Adenosine receptor A2b [3]) [nM]	Ki (Adenosine receptor A2b [4]) [nM]	IC50 (Adenosine receptor A3 [5]) [nM]	inhibition [6] [%]	inhibition (Adenosine receptor A2a [7]) [%]	inhibition [8] [%]	inhibition [9] [%]
Cn1cc2nc(N)n3nc(-c4ccco4)nc3c2n1	30	8.1	125	33	–	–	–	–	–	–
Nc1nc2c(cnn2CCCc2ccccc2)c2nc(-c3ccco3)nn12 [SCH-63390]	–	–	> 10000	–	> 10000	–	–	–	–	–
Cn1ncc2nc(NC3CCCCC3)n3nc(-c4ccco4)nc3c21	12	119	507	915	–	–	–	–	–	–
Nc1nc2cn(CCCc3ccccc3)cc2c2nc(-c3ccco3)nn12	18	50	241	251	–	–	–	–	–	–
COc1ccc(NC(=O)Nc2nc3cnn(CCc4ccccc4)c3c3nc(-c4ccco4)nn23)cc1	524	626	208	772	–	–	–	–	–	–
COc1ccc(NC(=O)Nc2nc3cn(C)cc3c3nc(-c4ccco4)nn23)cc1	800	500	15	838	–	75	–	–	–	–
CCCn1cc2nc(NC(=O)Nc3ccc(OC)cc3)n3nc(-c4ccco4)nc3c2n1	240	208	50	863	–	250	–	–	–	–
CCCn1ncc2nc(NC(=O)Nc3ccc(OC)cc3)n3nc(-c4ccco4)nc3c21	61	20	161	32	–	–	–	–	–	–
Nc1nc2cn(CCCc3ccccc3)nc2c2nc(-c3ccco3)nn12	7.1	11	526	32	–	–	–	–	–	–
COc1ccc(NC(=O)Nc2nc3cnn(CCCc4ccccc4)c3c3nc(-c4ccco4)nn23)cc1	> 1000	> 1000	> 1000	> 1000	–	–	38	32	25	32
Nc1nc2c(cnn2CCc2ccccc2)c2nc(-c3ccco3)nn12 [SCH-58261]	–	–	> 10000	–	–	–	–	–	–	–
COc1ccc(NC(=O)Nc2nc3cn(C)nc3c3nc(-c4ccco4)nn23)cc1	923	222	110	580	–	–	–	–	–	–
Nc1nc2cn(CCc3ccccc3)nc2c2nc(-c3ccco3)nn12	4.9	9.2	315	27	–	–	–	–	–	–
COc1ccc(NC(=O)Nc2nc3cn(CCCc4ccccc4)nc3c3nc(-c4ccco4)nn23)cc1	> 1000	> 1000	815	> 1000	–	–	35	31	–	31
CCCn1cc2nc(N)n3nc(-c4ccco4)nc3c2c1	35	30	55	90	–	–	–	–	–	–
Cn1cc2nc(N)n3nc(-c4ccco4)nc3c2c1	100	20	50	42	–	–	–	–	–	–

SMILES	Ki (Adenosine receptor A1) [nM]	Ki (Adenosine receptor A2a [1]) [nM]	Ki (Adenosine receptor A3 [2]) [nM]	IC50 (Adenosine receptor A2b [3]) [nM]	Ki (Adenosine receptor A2b [4]) [nM]	IC50 (Adenosine receptor A3 [5]) [nM]	inhibition [6] [%]	inhibition (Adenosine receptor A2a [7]) [%]	inhibition [8] [%]	inhibition [9] [%]
Cn1cc2nc(NC(=O)Nc3ccncc3)n3nc(-c4ccco4)nc3c2c1	355	> 1000	111	> 1000	–	–	–	13	–	8
COc1ccc(NC(=O)Nc2nc3cnn(C)c3c3nc(-c4ccco4)nn23)cc1	129	68	61	122	–	–	–	–	–	–
CN1CCN(c2nc3cnn(C)c3c3nc(-c4ccco4)nn23)CC1	> 1000	> 1000	> 1000	> 1000	–	–	5	2	1	2
COc1ccc(NC(=O)Nc2nc3cn(CCc4ccccc4)cc3c3nc(-c4ccco4)nn23)cc1	178	148	12	740	–	–	–	–	–	–
Cn1ncc2nc(N3CCOCC3)n3nc(-c4ccco4)nc3c21	> 1000	> 1000	> 1000	> 1000	–	–	6	4	1	4
COc1ccc(NC(=O)Nc2nc3cn(CCc4ccccc4)nc3c3nc(-c4ccco4)nn23)cc1	753	672	314	548	–	–	–	–	–	–
CCCn1ncc2nc(N)n3nc(-c4ccco4)nc3c21	14	12	83	40	–	500	–	–	–	–
CCCn1cc2nc(NC(=O)Nc3ccc(OC)cc3)n3nc(-c4ccco4)nc3c2c1	743	200	10	906	–	50	–	–	–	–
Cn1ncc2nc(N3CCN(c4ccccc4)CC3)n3nc(-c4ccco4)nc3c21	> 1000	> 1000	> 1000	> 1000	–	–	8	9	1	5
CCCn1cc2nc(N)n3nc(-c4ccco4)nc3c2n1	22	17	432	45	–	–	–	–	–	–
COc1ccc(NC(=O)Nc2nc3cn(CCCc4ccccc4)cc3c3nc(-c4ccco4)nn23)cc1	210	130	13	> 1000	–	–	–	–	–	12
Nc1nc2cnn(CCc3ccccc3)c2c2nc(-c3ccco3)nn12	33	42	603	319	–	–	–	–	–	–
Nc1nc2cnn(CCCc3ccccc3)c2c2nc(-c3ccco3)nn12	85	122	802	595	–	–	–	–	–	–
Nc1nc2cn(CCc3ccccc3)cc2c2nc(-c3ccco3)nn12	4.3	3.9	124	46	–	–	–	–	–	–
Cn1ncc2nc(N)n3nc(-c4ccco4)nc3c21	10	3.6	749	31	–	–	–	–	–	–
